Legend:
[1] = Oral bioavailability in Sprague dawley rat at 3 mg/kg; assay type: ADME, organism-based; settings: in vivo
Procedure, shortened: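 Male-unspecified SD rats, n = 3 per group, single i.v. dose 1 mg/kg or oral 3 mg/kg. Blood drawn into heparin tubes at set times, centrifuged at 4 °C, plasma quantified by LC-MS/MS; noncompartmental parameters fitted.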

[2] = biological target: Serine/threonine-protein kinase B-raf (Homo sapiens) (UniProt P15056); assay: Inhibition of recombinant GST-tagged human full length BRAF expressed in baculovirus expression system at 1 uM measured by select screen assay relative to control
Chain of Serine/threonine-protein kinase B-raf (Homo sapiens) (P15056 whole entry): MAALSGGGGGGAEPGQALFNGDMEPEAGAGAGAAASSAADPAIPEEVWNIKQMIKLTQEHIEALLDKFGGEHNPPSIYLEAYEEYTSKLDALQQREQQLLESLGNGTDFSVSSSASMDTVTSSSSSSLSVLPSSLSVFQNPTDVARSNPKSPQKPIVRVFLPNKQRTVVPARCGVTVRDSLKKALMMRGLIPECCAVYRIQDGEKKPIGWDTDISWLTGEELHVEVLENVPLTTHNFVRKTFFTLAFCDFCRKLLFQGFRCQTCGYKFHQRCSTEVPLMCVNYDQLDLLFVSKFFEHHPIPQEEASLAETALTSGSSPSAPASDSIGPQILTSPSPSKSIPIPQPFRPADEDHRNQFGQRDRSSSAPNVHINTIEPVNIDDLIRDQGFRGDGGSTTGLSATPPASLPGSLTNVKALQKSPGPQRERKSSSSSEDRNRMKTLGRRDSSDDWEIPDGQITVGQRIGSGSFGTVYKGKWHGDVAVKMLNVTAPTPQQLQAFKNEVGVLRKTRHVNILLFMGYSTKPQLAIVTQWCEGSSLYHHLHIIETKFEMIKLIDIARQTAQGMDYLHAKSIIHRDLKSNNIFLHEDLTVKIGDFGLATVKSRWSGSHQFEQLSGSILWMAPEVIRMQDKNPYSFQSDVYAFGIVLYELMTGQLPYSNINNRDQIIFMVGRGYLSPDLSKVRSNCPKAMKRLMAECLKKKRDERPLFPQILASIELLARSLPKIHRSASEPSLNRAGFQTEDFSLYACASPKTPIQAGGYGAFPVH
Procedure, shortened: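 Single-concentration profiling at 1.0 µM in a 28-kinase SelectScreen panel; percent inhibition reported.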

[3] = biological target: CYP2D6 (Homo sapiens, UniProt P10635); assay: Inhibition of CYP2D6 in human liver microsomes at 10 uM preincubated for 10 mins followed by addition of NADPH and measured after 15 mins by LC-MS/MS analysis; assay type: ADME; settings: time 25 min
Chain of CYP2D6 (P10635 whole entry): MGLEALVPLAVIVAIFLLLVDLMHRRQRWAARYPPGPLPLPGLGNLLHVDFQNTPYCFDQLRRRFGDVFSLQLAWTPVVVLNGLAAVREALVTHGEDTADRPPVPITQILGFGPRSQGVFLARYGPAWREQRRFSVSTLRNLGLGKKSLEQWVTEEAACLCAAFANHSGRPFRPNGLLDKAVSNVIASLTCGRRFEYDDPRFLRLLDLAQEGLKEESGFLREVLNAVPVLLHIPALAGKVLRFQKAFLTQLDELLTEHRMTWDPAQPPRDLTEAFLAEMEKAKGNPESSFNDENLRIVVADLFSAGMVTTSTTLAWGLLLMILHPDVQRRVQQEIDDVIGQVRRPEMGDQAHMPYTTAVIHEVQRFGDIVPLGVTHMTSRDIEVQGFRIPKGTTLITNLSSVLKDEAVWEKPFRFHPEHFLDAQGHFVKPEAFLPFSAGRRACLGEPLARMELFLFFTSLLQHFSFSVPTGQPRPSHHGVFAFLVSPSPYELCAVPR
Procedure, shortened: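 Pooled human liver microsomes (0.253 mg/mL) with test compound at 10 µM and probe substrates: phenacetin (CYP1A2), diclofenac (CYP2C9), S-mephenytoin (CYP2C19), dextromethorphan (CYP2D6), midazolam (CYP3A4). 10 min preincubation at 37 °C, NADPH-regenerating system added, 15 min at 37 °C. Stopped with cold acetonitrile containing tolbutamide/labetalol internal standards, centrifuged, supernatant read by LC-MS/MS; % inhibition.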

bioavailability [1]: 44.3%
inhibition [2]: 3%
inhibition at 0.25 h, 10 µM [3]: 0%
SMILES: CN1CCN(c2ccc(C(=O)Nc3n[nH]c4c3CN(Cc3cc(F)cc(F)c3)C4(C)C)cc2)CC1

Reference: ChEMBL document CHEMBL4840303, “Design, synthesis, biological evaluation and pharmacophore model analysis of novel tetrahydropyrrolo[3,4-c]pyrazol derivatives as potential TRKs inhibitors” (Eur J Med Chem, 2021)
